Active and inactive are the calls of the source. The calls are words filed in the database; no cut-off is given here.
Key:
Assay type in all cases: cell-based
[1] = target: Transient receptor potential cation channel subfamily V member 1 (Rattus norvegicus) (UniProt O35433); assay: Agonist activity at rat TRPV1 channel expressed in HEK293 cells assessed as outward rectifying current at 50 uM and -60 mV holding potential by whole-cell patch-clamp method
Procedure, shortened: (§1)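 Rat TRPV1 cDNA and an EGFP reporter were cotransfected into HEK293 cells, with recording 1 day later. Whole-cell voltage clamp was run at room temperature (~25 °C) in standard bath (2 mM CaCl2, pH 7.4) with a KCl/MgATP/EGTA pipette solution. Steps from −100 to +100 mV (100 ms) gave I–V curves. Agonist was applied until desensitization, and peak current was scored. EC50 came from a sigmoidal fit.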

[2] = target: Transient receptor potential cation channel subfamily V member 1 (Rattus norvegicus) (UniProt O35433); assay: Partial antagonist activity at rat TRPV1 expressed in HEK293 cells assessed as inhibition of proton-induced channel current at 1 or 50 uM and -60 mV holding potential pretreated for 60 secs prior to proton-challenge by whole-cell patch clamp method (reference value: 185.1 +/- 38.6 pA/pF)
Procedure, shortened: (§2)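 Proton-activated currents were recorded in rat TRPV1-expressing HEK293 cells held at −60 mV in whole-cell mode, with bath buffered to pH 6 with 10 mM MES, at ~25 °C. Peak current amplitude was the read-out.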

[3] = target: Transient receptor potential cation channel subfamily V member 1 (Rattus norvegicus) (UniProt O35433); assay: Agonist activity at rat TRPV1 channel expressed in HEK293 cells assessed as reversal potential at 50 uM and -60 mV holding potential by whole-cell patch-clamp method; procedure, shortened: as §1
[4] = target: Transient receptor potential cation channel subfamily V member 1 (Rattus norvegicus) (UniProt O35433); assay: Agonist activity at rat TRPV1 channel expressed in HEK293 cells assessed as induction of maximum channel current at 50 uM at -60 mV holding potential by whole-cell patch-clamp method; procedure, shortened: as §1
[5] = target: Transient receptor potential cation channel subfamily V member 1 (Rattus norvegicus) (UniProt O35433); assay: Agonist activity at rat TRPV1 channel expressed in HEK293 cells assessed as induction of inward current at 50 uM and -60 mV holding potential by whole-cell patch-clamp method; procedure, shortened: as §1
[6] = target: Transient receptor potential cation channel subfamily V member 1 (Rattus norvegicus, UniProt O35433); assay: Agonist activity at rat TRPV1 channel expressed in HEK293 cells assessed as induction of channel current at -60 mV holding potential by whole-cell patch-clamp method; procedure, shortened: as §1
[7] = target: Transient receptor potential cation channel subfamily V member 1 (Rattus norvegicus) (UniProt O35433); assay: Partial antagonist activity at rat TRPV1 expressed in HEK293 cells assessed as inhibition of proton-induced channel current at 2 uM at -60 mV holding potential co-treated with proton by whole-cell patch clamp method; procedure, shortened: as §2

Transient receptor potential cation channel subfamily V member 1 (Rattus norvegicus), sequence (O35433 whole entry): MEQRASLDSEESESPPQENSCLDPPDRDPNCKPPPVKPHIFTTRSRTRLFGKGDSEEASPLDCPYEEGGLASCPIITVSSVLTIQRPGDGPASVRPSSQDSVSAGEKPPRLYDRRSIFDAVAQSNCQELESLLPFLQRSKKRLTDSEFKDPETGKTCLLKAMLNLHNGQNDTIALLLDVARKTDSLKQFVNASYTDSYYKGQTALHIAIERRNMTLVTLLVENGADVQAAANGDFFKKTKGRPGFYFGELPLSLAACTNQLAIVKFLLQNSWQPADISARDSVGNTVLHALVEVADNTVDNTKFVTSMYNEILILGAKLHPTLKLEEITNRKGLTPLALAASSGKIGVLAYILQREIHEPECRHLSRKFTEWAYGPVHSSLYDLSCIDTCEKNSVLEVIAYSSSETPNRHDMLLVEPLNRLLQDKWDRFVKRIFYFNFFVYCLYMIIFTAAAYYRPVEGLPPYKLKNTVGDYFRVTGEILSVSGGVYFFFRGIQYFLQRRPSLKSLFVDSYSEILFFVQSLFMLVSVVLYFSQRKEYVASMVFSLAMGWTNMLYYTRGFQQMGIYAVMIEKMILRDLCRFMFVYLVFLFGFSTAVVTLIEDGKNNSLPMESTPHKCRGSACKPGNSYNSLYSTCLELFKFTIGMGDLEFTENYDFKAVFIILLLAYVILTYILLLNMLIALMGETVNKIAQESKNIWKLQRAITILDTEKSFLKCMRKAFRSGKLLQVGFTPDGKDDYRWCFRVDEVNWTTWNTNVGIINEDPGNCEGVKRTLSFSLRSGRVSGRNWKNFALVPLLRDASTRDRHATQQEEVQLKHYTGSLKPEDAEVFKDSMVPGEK
Transient receptor potential cation channel subfamily V member 1, sequence (O35433 whole entry): as above

Activity [1]: Active
Activity [2]: -157 pA/pF
Activity [3]: 0 mV
Activity [4]: -55 pA/pF
Activity [5]: Active
EC50 [6]: 2060 nM
Activity [7]: -200 pA/pF
Structure (SMILES): O=c1c2ccccc2nc2n1CCc1c-2[nH]c2ccccc12 [RUTAECARPINE]
